Experimental data taken from ChEMBL document CHEMBL6182834, “Dual EGFR and telomerase inhibitory potential of new triazole tethered Schiff bases endowed with apoptosis: design, synthesis, and biological assessments” (RSC Med Chem, 2025).

Assays:
[1] = Cytotoxicity against HSF cells assessed as growth inhibition at 100 ug/mL incubated for 48 hrs by SRB assay relative to control; format: toxicity, cell-based; conditions: human, at 100 µg/mL, read-out: GI
In short: (§1)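 SRB assay: cells seeded at 3×10^3/well, allowed 24 h to attach, then exposed to 100 µg/mL for 48 h, three wells per concentration, DMSO 1% v/v vehicle control. Cells fixed with 20% trichloroacetic acid and stained with 0.4% SRB, then OD read at 570 nm. Survival fraction taken as treated OD/control OD.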

[2] = test system: A-375; experiment: Antiproliferative activity against human A-375 cells assessed as growth inhibition at 100 ug/mL incubated for 48 hrs by SRB assay relative to control; format: functional; conditions: read-out: GI; in short: as §1
[3] = test system: Huh-7; experiment: Antiproliferative activity against human Huh-7 cells assessed as growth inhibition at 100 ug/mL incubated for 48 hrs by SRB assay relative to control; format: functional; conditions: read-out: GI; in short: as §1
[4] = test system: MDA-MB-468; experiment: Antiproliferative activity against human MDA-MB-468 cells assessed as growth inhibition at 100 ug/mL incubated for 48 hrs by SRB assay relative to control; format: functional; conditions: read-out: GI; in short: as §1
[5] = test system: Caco-2; experiment: Antiproliferative activity against human Caco-2 cells assessed as growth inhibition at 100 ug/mL incubated for 48 hrs by SRB assay relative to control; format: functional; conditions: read-out: GI; in short: as §1
[6] = test system: FaDu; experiment: Antiproliferative activity against human FaDu cells assessed as growth inhibition at 100 ug/mL incubated for 48 hrs by SRB assay relative to control; format: functional; conditions: read-out: GI; in short: as §1
[7] = test system: MG-63; experiment: Antiproliferative activity against human MG-63 cells assessed as growth inhibition at 100 ug/mL incubated for 48 hrs by SRB assay relative to control; format: functional; conditions: read-out: GI; in short: as §1
[8] = test system: HeLa; experiment: Antiproliferative activity against human HeLa cells assessed as growth inhibition at 100 ug/mL incubated for 48 hrs by SRB assay relative to control; format: functional; conditions: read-out: GI; in short: as §1
[9] = test system: MCF7; experiment: Antiproliferative activity against human MCF7 cells assessed as growth inhibition at 100 ug/mL incubated for 48 hrs by SRB assay relative to control; format: functional; conditions: read-out: GI; in short: as §1
[10] = test system: HCT-116; experiment: Antiproliferative activity against human HCT-116 cells assessed as growth inhibition at 100 ug/mL incubated for 48 hrs by SRB assay relative to control; format: functional; conditions: read-out: GI; in short: as §1
[11] = test system: HepG2; experiment: Antiproliferative activity against human HepG2 cells assessed as growth inhibition at 100 ug/mL incubated for 48 hrs by SRB assay relative to control; format: functional; conditions: read-out: GI; in short: as §1
[12] = Antiproliferative activity against human HNO 97 cell line assessed as growth inhibition at 100 ug/mL incubated for 48 hrs by SRB assay relative to control; format: functional; conditions: read-out: GI; in short: as §1
[13] = Cytotoxicity against human oral epithelial cells (OEC) assessed as growth inhibition at 100 ug/mL incubated for 48 hrs by SRB assay relative to control; format: toxicity, cell-based, Oral epithelial cell; conditions: at 100 µg/mL, read-out: GI; in short: as §1
[14] = Cytotoxicity against human HNO 97 cell line assessed as inhibition of cell growth incubated for 48 hrs by SRB assay; format: functional, cell-based; conditions: HNO 97, 48 h
In short: (§2)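 Cells plated at 3×10^3/well and left 24 h to attach. Treated at 12.5, 25, 50 and 62.5 µg/mL for 48 h, three wells per concentration, with DMSO (1% v/v) vehicle control. Fixed with 20% TCA, stained with 0.4% SRB, OD read at 570 nm. Survival fraction = treated OD/control OD. IC50 from sigmoidal dose-response curve fitting.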

[15] = test system: HCT-116; experiment: Cytotoxicity against human HCT-116 cells assessed as inhibition of cell growth incubated for 48 hrs by SRB assay; format: functional, cell-based; conditions: HCT-116, 48 h; in short: as §2
[16] = test system: A-375; experiment: Cytotoxicity against human A-375 cells assessed as inhibition of cell growth incubated for 48 hrs by SRB assay; format: functional, cell-based; conditions: A-375, 48 h; in short: as §2
[17] = test system: HepG2; experiment: Cytotoxicity against human HepG2 cells assessed as inhibition of cell growth incubated for 48 hrs by SRB assay; format: functional, cell-based; conditions: HepG2, 48 h; in short: as §2
[18] = test system: A-375; experiment: Induction of apoptosis in human A-375 cells assessed as upregulation of caspase 3 expression by measuring fold change at 5.04 microg/ml incubated for 1 hrs by ELISA; format: functional; conditions: dose 5.04 µg/ml
In short: (§3)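 Sandwich ELISA with plate precoated with capture antibody for each of caspase-3, -8, -9, CDK2, CDK4 and CDK6. Samples and a 7-point standard incubated 1 h at 37 °C, then biotinylated antibody 1 h, avidin-HRP 30 min and TMB 10-20 min. Reaction stopped with sulphuric acid and read at 450 nm. Duplicate readings, zero standard subtracted, amounts taken from the standard curve.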

[19] = test system: A-375; experiment: Induction of apoptosis in human A-375 cells assessed as upregulation of caspase 8 expression by measuring fold change at 5.04 microg/ml incubated for 1 hrs by ELISA; format: functional; conditions: dose 5.04 µg/ml; in short: as §3
[20] = test system: A-375; experiment: Induction of apoptosis in human A-375 cells assessed as upregulation of caspase 9 expression by measuring fold change at 5.04 microg/ml incubated for 1 hrs by ELISA; format: functional; conditions: dose 5.04 µg/ml; in short: as §3
[21] = test system: A-375; experiment: Induction of apoptosis in human A-375 cells assessed as downregulation of CDK2 expression by measuring fold change at 5.04 microg/ml incubated for 1 hrs by ELISA; format: functional; conditions: dose 5.04 µg/ml; in short: as §3
[22] = test system: A-375; experiment: Induction of apoptosis in human A-375 cells assessed as downregulation of CDK4 expression by measuring fold change at 5.04 microg/ml incubated for 1 hrs by ELISA; format: functional; conditions: dose 5.04 µg/ml; in short: as §3
[23] = test system: A-375; experiment: Induction of apoptosis in human A-375 cells assessed as downregulation of CDK6 expression by measuring fold change at 5.04 microg/ml incubated for 1 hrs by ELISA; format: functional; conditions: dose 5.04 µg/ml; in short: as §3
[24] = biological target: Epidermal growth factor receptor (Homo sapiens) (UniProt P00533); experiment: Inhibition of EGFR in human A-375 cells assessed as protein concentration incubated for 1 hrs by ELISA (reference value: 8.91 ng/ml); format: cell-based
Chain of Epidermal growth factor receptor (Homo sapiens) (P00533 whole entry): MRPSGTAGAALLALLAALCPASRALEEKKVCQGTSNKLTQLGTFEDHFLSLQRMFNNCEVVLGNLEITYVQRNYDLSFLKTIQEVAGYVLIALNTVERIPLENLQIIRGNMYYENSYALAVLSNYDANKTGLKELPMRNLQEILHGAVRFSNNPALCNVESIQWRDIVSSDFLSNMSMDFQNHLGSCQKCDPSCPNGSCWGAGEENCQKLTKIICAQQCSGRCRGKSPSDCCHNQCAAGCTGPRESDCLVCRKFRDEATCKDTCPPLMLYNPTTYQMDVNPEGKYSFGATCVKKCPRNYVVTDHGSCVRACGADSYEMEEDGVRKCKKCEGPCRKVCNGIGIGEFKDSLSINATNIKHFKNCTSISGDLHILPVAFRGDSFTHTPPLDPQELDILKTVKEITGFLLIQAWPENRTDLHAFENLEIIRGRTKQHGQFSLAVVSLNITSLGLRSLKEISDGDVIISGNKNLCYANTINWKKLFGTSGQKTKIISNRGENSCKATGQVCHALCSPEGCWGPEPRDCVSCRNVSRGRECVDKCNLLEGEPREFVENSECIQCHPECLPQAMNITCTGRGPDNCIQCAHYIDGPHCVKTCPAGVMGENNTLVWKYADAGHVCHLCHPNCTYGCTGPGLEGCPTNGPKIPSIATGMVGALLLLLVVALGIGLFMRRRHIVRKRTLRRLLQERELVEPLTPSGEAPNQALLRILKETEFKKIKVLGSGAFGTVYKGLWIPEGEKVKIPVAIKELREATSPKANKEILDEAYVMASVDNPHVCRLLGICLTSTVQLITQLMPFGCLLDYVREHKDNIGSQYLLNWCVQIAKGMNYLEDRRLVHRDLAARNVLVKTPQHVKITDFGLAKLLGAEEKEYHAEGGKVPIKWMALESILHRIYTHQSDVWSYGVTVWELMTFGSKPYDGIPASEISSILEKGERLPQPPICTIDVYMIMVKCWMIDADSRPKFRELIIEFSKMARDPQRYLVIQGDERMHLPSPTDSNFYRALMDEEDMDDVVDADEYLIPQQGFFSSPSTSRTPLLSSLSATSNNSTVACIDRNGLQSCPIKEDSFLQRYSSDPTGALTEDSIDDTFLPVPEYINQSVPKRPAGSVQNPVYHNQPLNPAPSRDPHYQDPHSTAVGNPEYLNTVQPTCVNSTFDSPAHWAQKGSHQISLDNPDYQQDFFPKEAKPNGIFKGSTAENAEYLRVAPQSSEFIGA
In short: (§4)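 Human EGFR or telomerase measured by sandwich ELISA. Samples and standards incubated 90 min at 37 °C, then biotinylated detection antibody 1 h, avidin-HRP 30 min and substrate about 15 min, all at 37 °C. Reaction stopped and OD read at 450 nm. Concentration taken from the standard curve.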

[25] = biological target: Telomerase reverse transcriptase (Homo sapiens) (UniProt O14746); experiment: Inhibition of telomerase in human A-375 cells assessed as protein concentration incubated for 1 hrs by ELISA (reference value: 3.56 ng/ml); format: cell-based; in short: as §4
Chain of Telomerase reverse transcriptase (Homo sapiens) (O14746 whole entry): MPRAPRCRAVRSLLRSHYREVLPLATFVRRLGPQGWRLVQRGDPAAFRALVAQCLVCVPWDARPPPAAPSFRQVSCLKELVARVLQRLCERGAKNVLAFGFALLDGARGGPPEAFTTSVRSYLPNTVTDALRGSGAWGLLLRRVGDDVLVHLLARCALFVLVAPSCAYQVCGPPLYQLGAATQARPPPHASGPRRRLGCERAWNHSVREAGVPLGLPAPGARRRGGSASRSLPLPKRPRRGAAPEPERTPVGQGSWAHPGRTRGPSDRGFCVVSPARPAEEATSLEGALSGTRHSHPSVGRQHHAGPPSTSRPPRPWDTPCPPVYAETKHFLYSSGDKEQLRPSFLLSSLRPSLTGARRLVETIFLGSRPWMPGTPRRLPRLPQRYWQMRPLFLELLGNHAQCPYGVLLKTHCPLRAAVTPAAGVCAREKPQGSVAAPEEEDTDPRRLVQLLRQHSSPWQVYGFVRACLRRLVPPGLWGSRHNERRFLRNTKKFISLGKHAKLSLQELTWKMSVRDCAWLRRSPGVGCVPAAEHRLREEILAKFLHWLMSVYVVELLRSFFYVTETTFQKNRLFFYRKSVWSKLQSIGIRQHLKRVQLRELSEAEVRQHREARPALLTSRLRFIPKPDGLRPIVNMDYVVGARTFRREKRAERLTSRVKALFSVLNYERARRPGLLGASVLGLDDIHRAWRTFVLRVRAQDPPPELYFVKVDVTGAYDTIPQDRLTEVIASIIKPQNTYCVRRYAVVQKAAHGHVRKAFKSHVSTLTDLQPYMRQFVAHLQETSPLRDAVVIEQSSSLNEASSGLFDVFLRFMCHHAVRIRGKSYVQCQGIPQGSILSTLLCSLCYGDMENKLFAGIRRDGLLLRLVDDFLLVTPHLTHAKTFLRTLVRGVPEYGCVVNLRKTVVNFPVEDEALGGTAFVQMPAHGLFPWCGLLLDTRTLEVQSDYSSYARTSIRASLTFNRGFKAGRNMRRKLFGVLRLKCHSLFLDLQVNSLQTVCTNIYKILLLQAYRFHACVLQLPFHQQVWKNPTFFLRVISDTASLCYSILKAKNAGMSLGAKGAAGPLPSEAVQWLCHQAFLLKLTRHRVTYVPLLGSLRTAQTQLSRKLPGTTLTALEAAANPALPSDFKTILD

[26] = biological target: Epidermal growth factor receptor (Homo sapiens) (UniProt P00533); experiment: Inhibition of EGFR in human A-375 cells assessed as downregulation of EGFR concentration by measuring fold change incubated for 1 hrs by ELISA; format: cell-based; in short: as §4
[27] = biological target: Telomerase reverse transcriptase (Homo sapiens) (UniProt O14746); experiment: Inhibition of telomerase in human A-375 cells assessed as downregulation of telomerase concentration by measuring fold change incubated for 1 hrs by ELISA; format: cell-based; in short: as §4
[28] = test system: A-375; experiment: Cell cycle arrest in human A-375 cells assessed as increase in accumulation of cells at G0/G1 phase at 3.1 microM incubated for 48 hrs by PI staining based flow cytometry analysis (reference value: 17.29 %)

Work on `COc1cccc(/C=N/NC(=O)c2nnn(-c3ccc(Cl)cc3)c2C)c1OC` yielded an inhibition at 48 h, 100 ug/mL [1] of 25%, an inhibition of growth at 100 µg/mL [2] of 85% and an inhibition of growth at 100 µg/mL [3] of 62%. It also gave an inhibition of growth at 100 µg/mL [4] of 69%, an inhibition of growth at 100 µg/mL [5] of 55% and an inhibition of growth at 100 µg/mL [6] of 76%. The inhibition of growth at 100 µg/mL [7] was 65%, the inhibition of growth at 100 µg/mL [8] was 63% and the inhibition of growth at 100 µg/mL [9] was 70%. For the same compound, the inhibition of growth at 100 µg/mL [10] was 82%, the inhibition of growth at 100 µg/mL [11] was 80% and the inhibition of growth at 100 µg/mL [12] was 72%. It also gave an inhibition at 48 h, 100 ug/mL [13] of 37%, an IC50 [14] of 13.3 µM and an IC50 [15] of 13.3 µM. For the same compound, the IC50 [16] was 12.6 µM, the IC50 [17] was 31.2 µM and the “fold change (FC)” value [18] was 1.35. For the same compound, the “fold change (FC)” value [19] was 1.55, the “fold change (FC)” value [20] was 1.51 and the “fold change (FC)” value [21] was 2.91. The “fold change (FC)” value [22] was 2.01, the “fold change (FC)” value [23] was 9.15 and the Activity [24] was 3.45 ng/mL. The Activity [25] was 1.31 ng/mL, the fold change (FC) [26] was 2.58 and the fold change (FC) [27] was 2.72. It also gave an Activity [28] of 78.39%.
